Measured values published in ChEMBL document CHEMBL1275556, “High prevalence of plasmid-mediated quinolone resistance genes qnr and aac(6')-Ib-cr in clinical isolates of Enterobacteriaceae from nine teaching hospitals in China” (2008).

Key:
Escherichia coli [1] = assay: Antimicrobial activity against aac(6')-Ib-cr-positive Escherichia coli FJ3T harboring wild-type GyrA, ParC, GyrB and qnrB genes by agar dilution method
Citrobacter freundii [2] = assay: Antimicrobial activity against aac(6')-Ib-cr-positive Citrobacter freundii JS33T harboring qnrA gene by agar dilution method; type: functional
Summary of the method: (§1)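 MICs were determined by the CLSI agar dilution method (M7-A7) and interpreted against CLSI M100-S17 breakpoints.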

Enterobacter cloacae [3] = assay: Antimicrobial activity against aac(6')-Ib-cr-negative Enterobacter cloacae WH42T harboring qnrA gene by agar dilution method; type: functional
Citrobacter freundii [4] = assay: Antimicrobial activity against aac(6')-Ib-cr-positive Citrobacter freundii TJ15T harboring wild-type GyrA, ParC, GyrB genes by agar dilution method; type: functional; summary of the method: as §1
Enterobacter cloacae [5] = assay: Antimicrobial activity against aac(6')-Ib-cr-negative Enterobacter cloacae SH39 harboring GyrA S83I, ParC S80I mutant, wild-type GyrB and qnrA genes by agar dilution method; type: functional
Citrobacter freundii [6] = assay: Antimicrobial activity against aac(6')-Ib-cr-positive Citrobacter freundii JN1T by agar dilution method; type: functional; summary of the method: as §1
Citrobacter freundii [7] = assay: Antimicrobial activity against aac(6')-Ib-cr-negative Citrobacter freundii JN64T harboring qnrA gene by agar dilution method; type: functional; summary of the method: as §1
Citrobacter freundii [8] = assay: Antimicrobial activity against aac(6')-Ib-cr-positive Citrobacter freundii JS33 harboring GyrA T83I mutant, wild-type ParC, GyrB, qnrA and qnrB genes by agar dilution method; type: functional; summary of the method: as §1
Klebsiella pneumoniae [9] = assay: Antimicrobial activity against aac(6')-Ib-cr-positive Klebsiella pneumoniae WH99 harboring wild-type GyrA, ParC, GyrB and qnrB genes by agar dilution method; type: functional
Summary of the method: (§2)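 MICs were determined on clinical isolates by CLSI agar dilution (M7-A7) and interpreted against CLSI M100-S17 breakpoints.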

Enterobacter cloacae [10] = assay: Antimicrobial activity against aac(6')-Ib-cr-negative Enterobacter cloacae WH42 harboring wild-type GyrA, ParC, GyrB and qnrA genes by agar dilution method; type: functional
Enterobacter cloacae [11] = assay: Antimicrobial activity against aac(6')-Ib-cr-negative Enterobacter cloacae FJ67T harboring qnrS gene by agar dilution method; type: functional
Klebsiella pneumoniae [12] = assay: Antimicrobial activity against aac(6')-Ib-cr-positive Klebsiella pneumoniae GZ40 harboring GyrA S83I, ParC S80I mutant, wild-type GyrB and qnrB genes by agar dilution method; type: functional; summary of the method: as §1
Klebsiella pneumoniae [13] = assay: Antimicrobial activity against aac(6')-Ib-cr-negative Klebsiella pneumoniae SY22 harboring GyrA S83I, ParC S80I mutant, wild-type GyrB and qnrS genes by agar dilution method; type: functional; summary of the method: as §1
Citrobacter freundii [14] = assay: Antimicrobial activity against aac(6')-Ib-cr-positive Citrobacter freundii JN1 harboring GyrA T83I, ParC S80I mutant, wild-type GyrB and qnrA genes by agar dilution method; type: functional; summary of the method: as §1
Escherichia coli [15] = assay: Antimicrobial activity against Escherichia coli J53 harboring wild-type GyrA, ParC, GyrB genes by agar dilution method
Enterobacter cloacae [16] = assay: Antimicrobial activity against aac(6')-Ib-cr-positive Enterobacter cloacae FJ63T harboring qnrS gene by agar dilution method; type: functional
Citrobacter freundii [17] = assay: Antimicrobial activity against aac(6')-Ib-cr-positive Citrobacter freundii PU55 harboring GyrA T83I, ParC S80I mutant, wild-type GyrB, qnrA genes by agar dilution method; type: functional; summary of the method: as §1
Enterobacter cloacae [18] = assay: Antimicrobial activity against aac(6')-Ib-cr-negative Enterobacter cloacae FJ61T harboring qnrS gene by agar dilution method; type: functional
Enterobacter cloacae [19] = assay: Antimicrobial activity against aac(6')-Ib-cr-negative Enterobacter cloacae FJ67 harboring […] and qnrS genes by agar dilution method; type: functional
Escherichia coli [20] = assay: Antimicrobial activity against aac(6')-Ib-cr-positive Escherichia coli FJ3 harboring GyrA S83L, ParC S80R mutant, wild-type GyrB and qnrB genes by agar dilution method; type: functional; summary of the method: as §1
Citrobacter freundii [21] = assay: Antimicrobial activity against aac(6')-Ib-cr-positive Citrobacter freundii PU55T harboring wild-type GyrA, ParC, GyrB and qnrA genes by agar dilution method
Klebsiella pneumoniae [22] = assay: Antimicrobial activity against aac(6')-Ib-cr-positive Klebsiella pneumoniae JN41T harboring qnrB gene by agar dilution method; type: functional
Summary of the method: (§3)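 Transconjugants were made by conjugating a qnr/aac(6')-Ib-cr donor with azide-resistant E. coli J53. Selection used Trypticase soy agar with sodium azide 150 µg/ml and sulfamethoxazole 180 µg/ml. […] MICs were read by CLSI agar dilution (M7-A7) and interpreted per M100-S17.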

Klebsiella pneumoniae [23] = assay: Antimicrobial activity against aac(6')-Ib-cr-positive Klebsiella pneumoniae SY26T harboring wild-type GyrA, ParC, GyrB and qnrB genes by agar dilution method; type: functional
Summary of the method: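 Transconjugants were made by conjugating a qnr/aac(6')-Ib-cr donor with azide-resistant E. coli J53. MICs were read by CLSI agar dilution (M7-A7) and interpreted per M100-S17.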

Klebsiella pneumoniae [24] = assay: Antimicrobial activity against aac(6')-Ib-cr-positive Klebsiella pneumoniae SY26 harboring GyrA S83I, ParC S80I mutant, wild-type GyrB and qnrB genes by agar dilution method; type: functional; summary of the method: as §2
Klebsiella pneumoniae [25] = assay: Antimicrobial activity against aac(6')-Ib-cr-negative Klebsiella pneumoniae SY22T harboring qnrS gene by agar dilution method; type: functional; summary of the method: as §1
Klebsiella pneumoniae [26] = assay: Antimicrobial activity against aac(6')-Ib-cr-positive Klebsiella pneumoniae JN132T harboring qnrB gene by agar dilution method; type: functional; summary of the method: as §3
Enterobacter cloacae [27] = assay: Antimicrobial activity against aac(6')-Ib-cr-negative Enterobacter cloacae GZ47 harboring qnrB and qnrS genes by agar dilution method; type: functional
Enterobacter cloacae [28] = assay: Antimicrobial activity against aac(6')-Ib-cr-negative Enterobacter cloacae GZ51T harboring qnrA gene by agar dilution method; type: functional
Enterobacter cloacae [29] = assay: Antimicrobial activity against aac(6')-Ib-cr-negative Enterobacter cloacae GZ47T harboring qnrB gene by agar dilution method; type: functional
Citrobacter freundii [30] = assay: Antimicrobial activity against aac(6')-Ib-cr-positive Citrobacter freundii TJ15 harboring GyrA T83I, ParC S80I mutant, wild-type GyrB, qnrB genes by agar dilution method; type: functional; summary of the method: as §1
Enterobacter cloacae [31] = assay: Antimicrobial activity against aac(6')-Ib-cr-negative Enterobacter cloacae GZ51 harboring qnrA gene by agar dilution method; type: functional
Enterobacter cloacae [32] = assay: Antimicrobial activity against aac(6')-Ib-cr-positive Enterobacter cloacae FJ63 harboring GyrA S83I, GyrA D87A, ParC S80I mutant, wild-type GyrB and qnrS genes by agar dilution method; type: functional
Klebsiella pneumoniae [33] = assay: Antimicrobial activity against aac(6')-Ib-cr-positive Klebsiella pneumoniae JN41 harboring GyrA S83I, ParC S80I mutant, wild-type GyrB and qnrB genes by agar dilution method; type: functional; summary of the method: as §2
Citrobacter freundii [34] = assay: Antimicrobial activity against aac(6')-Ib-cr-negative Citrobacter freundii JN64 harboring GyrA T83I, wild-type ParC, GyrB and qnrA genes by agar dilution method; type: functional; summary of the method: as §1
Klebsiella pneumoniae [35] = assay: Antimicrobial activity against aac(6')-Ib-cr-positive Klebsiella pneumoniae GZ40T harboring qnrB gene by agar dilution method
Klebsiella pneumoniae [36] = assay: Antimicrobial activity against aac(6')-Ib-cr-positive Klebsiella pneumoniae JN132 harboring GyrA S83I, ParC S80I mutant, wild-type GyrB and qnrB genes by agar dilution method; type: functional; summary of the method: as §2
Escherichia coli [37] = assay: Antimicrobial activity against aac(6')-Ib-cr-negative Escherichia coli PU12 harboring GyrA S83L mutant, wild-type GyrB, ParC and qnrS genes by agar dilution method; type: functional; summary of the method: as §1
Enterobacter cloacae [38] = assay: Antimicrobial activity against aac(6')-Ib-cr-negative Enterobacter cloacae FJ61 harboring GyrA S83I, GyrA D87A, ParC S80I mutant, wild-type GyrB and qnrS genes by agar dilution method; type: functional
Escherichia coli [39] = assay: Antimicrobial activity against aac(6')-Ib-cr-negative Escherichia coli PU12T harboring wild-type GyrA, GyrB, ParC and qnrS genes by agar dilution method; type: functional; summary of the method: as §1
Enterobacter cloacae [40] = assay: Antimicrobial activity against aac(6')-Ib-cr-negative Enterobacter cloacae SH39T harboring qnrA gene by agar dilution method; type: functional
Klebsiella pneumoniae [41] = assay: Antimicrobial activity against aac(6')-Ib-cr-positive Klebsiella pneumoniae WH99T harboring qnrB gene by agar dilution method; type: functional; summary of the method: as §3

Measured: MIC

NCC[C@H](O)C(=O)N[C@@H]1C[C@H](N)[C@@H](O[C@H]2O[C@H](CN)[C@@H](O)[C@H](O)[C@H]2O)[C@H](O)[C@H]1O[C@H]1O[C@H](CO)[C@@H](O)[C@H](N)[C@H]1O [AMIKACIN]
> 256 µg/mL: Citrobacter freundii [7] | Enterobacter cloacae [28] | Enterobacter cloacae [31] | Enterobacter cloacae [32] | Citrobacter freundii [34]
16 µg/mL: Enterobacter cloacae [3] | Enterobacter cloacae [10] | Enterobacter cloacae [11]
1 µg/mL: Escherichia coli [15] | Enterobacter cloacae [27] | Enterobacter cloacae [29]
2 µg/mL: Escherichia coli [1] | Enterobacter cloacae [5] | Citrobacter freundii [6] | Klebsiella pneumoniae [9] | Klebsiella pneumoniae [13] | Enterobacter cloacae [18] | Klebsiella pneumoniae [25] | Enterobacter cloacae [38] | Enterobacter cloacae [40] | Klebsiella pneumoniae [41]
64 µg/mL: Enterobacter cloacae [16] | Klebsiella pneumoniae [24] | Klebsiella pneumoniae [26] | Klebsiella pneumoniae [36]
8 µg/mL: Klebsiella pneumoniae [12] | Escherichia coli [37]
32 µg/mL: Enterobacter cloacae [19] | Klebsiella pneumoniae [23]
4 µg/mL: all other assays above
